For orientation: MIC means the lowest concentration found to suppress growth.

Activity and MIC data for eleven compounds are collected here from ChEMBL document CHEMBL1139132, “N-caffeoylphenalkylamide derivatives as bacterial efflux pump inhibitors” (2007).

Holding throughout (type): functional
Test [1] has as its system Staphylococcus aureus. Description: Inhibition of NorA pump in fluoroquinolone-resistant Staphylococcus aureus SA1199B assessed as drug level causing 4-fold reduction of Norfloxacin MIC. Summed up:
(§1)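 SA-1199B, which overexpresses NorA, tested by dilution MIC. Norfloxacin MIC measured with and without added test agent. Potentiation expressed as the fold reduction of the norfloxacin MIC relative to norfloxacin alone, at the stated agent concentration.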

Test [2] concerns Staphylococcus aureus. Description: Inhibition of NorA pump in fluoroquinolone-resistant Staphylococcus aureus SA1199B assessed as drug level causing reduction of Norfloxacin MIC. Summed up:
as §1

Test [3] concerns Staphylococcus aureus. Description: Antimicrobial activity against fluoroquinolone-resistant Staphylococcus aureus SA1199B. In short, it runs like this: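 S. aureus SA-1199B, which overexpresses the NorA MDR efflux pump. MIC determined by the standard dilution method for aerobically growing bacteria.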
Test [4] deals with Staphylococcus aureus. As to the kind of experiment: Inhibition of NorA pump in fluoroquinolone-resistant Staphylococcus aureus SA1199B assessed as drug level causing 8-fold reduction of Norfloxacin MIC. Summed up:
as §1

Test [5] has as its system Staphylococcus aureus. As to the kind of experiment: Inhibition of NorA pump in fluoroquinolone-resistant Staphylococcus aureus SA1199B assessed as drug level causing 16-fold reduction of Norfloxacin MIC. Summed up:
as §1

Test [6] relates to Staphylococcus aureus. As to the kind of experiment: Inhibition of NorA pump in fluoroquinolone-resistant Staphylococcus aureus SA1199B assessed as drug level causing 2-fold reduction of Norfloxacin MIC. In short, it runs like this:
as §1

Values after ≈ are worked out from the molar mass of the structure shown.

Turning to `COc1ccc(/C=C/C(=O)NCCc2ccccc2)cc1OC`, the Activity in the test on Staphylococcus aureus [1] was determined as 322 µM. Turning to `COc1ccc(CCC(=O)NCCc2ccc(O)c(O)c2)cc1OC`, in the test on Staphylococcus aureus [2], the Activity came to 290 µM. In the case of `COc1ccc(/C=C/C(=O)NCCc2c[nH]c3ccccc23)cc1OC`, in the test on Staphylococcus aureus [3], the MIC was greater than 366 µM. Besides, the Activity is 57 µM with Staphylococcus aureus [4], 29 µM with Staphylococcus aureus [1] and 286 µM with Staphylococcus aureus [5].

Turning to `COc1ccc(/C=C/C(=O)NCCc2ccc(O)c(O)c2)cc1OC`, the Activity amounted to 292 µM in the test on Staphylococcus aureus [4] and 146 µM with Staphylococcus aureus [1]. Regarding `COc1ccc(/C=C/C(=O)NCCc2ccc(OC)c(OC)c2)cc1OC`, the Activity was found to be 162 µM in the test on Staphylococcus aureus [4] and 54 µM with Staphylococcus aureus [6]. For `COc1cc(/C=C/C(=O)NCCc2ccc(O)c(O)c2)cc(OC)c1OC`, the Activity with Staphylococcus aureus [1] stood at 268 µM. In the test with Staphylococcus aureus [3], `COc1ccc(/C=C/C(=O)NCCc2cc(O)c(O)c(O)c2)cc1OC` gave an MIC of 356 µM (≈ 128 µg/mL). For the same compound, in the test on Staphylococcus aureus [2], the Activity turned out to be 56 µM. `O=C(/C=C/c1ccccc1)NCCc1ccc(O)c(O)c1`: in the test with Staphylococcus aureus [3], the MIC was greater than 452 µM. Also, the values for the Activity in the test with Staphylococcus aureus [1] and in the test with Staphylococcus aureus [5] were 70 µM and 353 µM, respectively. The compound `O=C(/C=C/c1ccc(O)c(O)c1)NCCc1ccc(O)c(O)c1` gave an MIC in the test on Staphylococcus aureus [3] of no less than 406 µM. In addition, the Activity with Staphylococcus aureus [4] turned out to be 317 µM; in the test on Staphylococcus aureus [1], 63 µM. As for `CCn1cc(C(=O)O)c(=O)c2cc(F)c(N3CCNCC3)cc21` [NORFLOXACIN], in the test with Staphylococcus aureus [3], the MIC worked out at 100 µM (≈ 31.9 µg/mL). `COC(=O)[C@H]1[C@H]2C[C@@H]3c4[nH]c5cc(OC)ccc5c4CCN3C[C@H]2C[C@@H](OC(=O)c2cc(OC)c(OC)c(OC)c2)[C@@H]1OC` [RESERPINE]: the MIC with Staphylococcus aureus [4] (Staphylococcus aureus, SA1199B) came to 33 µM (≈ 20.1 µg/mL).
